According to ChEMBL document CHEMBL3272347, “Adamantanamine derivatives. Antimicrobial activities of certain Mannich bases” (1976):
≈ marks a conversion by molar mass, not a printed value.

Tests used:
Type in all cases: functional
[1] = system: Escherichia coli; assay: Antimicrobial activity against Escherichia coli ATCC 10586 assessed as zone of inhibition after 24 hrs at 2 mg/0.1 ml by agar diffusion method
Method in brief: (§1)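 Bacteria were tested on seeded agar plates with 12.7-mm disks, each loaded with 0.1 ml of compound in Me2SO (stock used directly or Me2SO-diluted). Disks were held 30 min on a wire screen before placement, four per plate. Incubation was 37°, 24 hr. Inhibition zones were measured by caliper to the nearest 0.1 mm. Replicates were 2–4 per dilution over at least two separate days, averaged.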

[2] = system: Pseudomonas aeruginosa; assay: Antimicrobial activity against Pseudomonas aeruginosa OU 10048 assessed as zone of inhibition after 24 hrs at 4 mg/0.1 ml by agar diffusion method; method in brief: as §1
[3] = system: Candida albicans; assay: Antimicrobial activity against Candida albicans CDC MI-023 assessed as zone of inhibition after 24 hrs at 4 mg/0.1 ml by agar diffusion method
Method in brief: (§2)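 Disk agar diffusion on SDA. Compound in Me2SO stock, used neat or diluted in Me2SO, was loaded at 0.1 ml per 12.7-mm disk. Disks stood 30 min on mesh, then went four per seeded plate. Plates ran at 37° for 48 hr (A. niger) or 24 hr (C. albicans). Zones were read by caliper to 0.1 mm. There were 2–4 replicate disks per dilution and ≥2 experiments on separate days with same-day stocks; results were averaged.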

[4] = system: Mycolicibacterium phlei; assay: Antimicrobial activity against Mycobacterium phlei ATCC 356 assessed as zone of inhibition after 48 hrs at 0.5 mg/0.1 ml by agar diffusion method
Method in brief: (§3)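 Mycobacterium disk diffusion on MDTM agar. Each disk (12.7 mm) got 0.1 ml of Me2SO solution, was air-stood 30 min, then was placed four per seeded plate. Plates were incubated at 37° for 48 hr. Zone diameter was measured by caliper to 0.1 mm. Results averaged 2–4 replicate disks and ≥2 independent-day experiments.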

[5] = system: Staphylococcus aureus; assay: Antimicrobial activity against Staphylococcus aureus ATCC 10001 assessed as zone of inhibition after 24 hrs at 0.5 mg/0.1 ml by agar diffusion method; method in brief: as §1
[6] = system: Escherichia coli; assay: Antimicrobial activity against Escherichia coli ATCC 11303 assessed as zone of inhibition after 24 hrs at 2 mg/0.1 ml by agar diffusion method; method in brief: as §1
[7] = system: Staphylococcus aureus; assay: Antimicrobial activity against Staphylococcus aureus ATCC 10014 assessed as zone of inhibition after 24 hrs at 0.5 mg/0.1 ml by agar diffusion method; method in brief: as §1
[8] = system: Aspergillus niger; assay: Antimicrobial activity against Aspergillus niger OU S-23 assessed as zone of inhibition after 48 hrs at 4 mg/0.1 ml by agar diffusion method; method in brief: as §2
[9] = system: Mycolicibacterium smegmatis; assay: Antimicrobial activity against Mycobacterium smegmatis OU 10049 assessed as zone of inhibition after 48 hrs at 1 mg/0.1 ml by agar diffusion method; method in brief: as §3
[10] = system: Escherichia coli; assay: Antimicrobial activity against Escherichia coli ATCC 8739 assessed as zone of inhibition after 24 hrs at 2 mg/0.1 ml by agar diffusion method; method in brief: as §1
[11] = system: Escherichia coli; assay: Antimicrobial activity against Escherichia coli ATCC 11303 assessed as zone of inhibition after 24 hrs at 0.1 mg/0.1 ml by agar diffusion method; method in brief: as §1
[12] = system: Staphylococcus aureus; assay: Antimicrobial activity against Staphylococcus aureus ATCC 10001 assessed as zone of inhibition after 24 hrs at 0.05 mg/0.1 ml by agar diffusion method; method in brief: as §1
[13] = system: Mycolicibacterium smegmatis; assay: Antimicrobial activity against Mycobacterium smegmatis by tube dilution method
Method in brief: (§4)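 MIC was found by tube dilution, with Me2SO as carrier solvent diluted in the tubes. For M. smegmatis, separate determinations were made in MDTM broth and in MDTM agar.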

[14] = system: Staphylococcus aureus; assay: Antimicrobial activity against Staphylococcus aureus ATCC 10014 assessed as zone of inhibition after 24 hrs at 0.05 mg/0.1 ml by agar diffusion method; method in brief: as §1
[15] = system: Mycolicibacterium phlei; assay: Antimicrobial activity against Mycobacterium phlei ATCC 356 assessed as zone of inhibition after 48 hrs at 0.25 mg/0.1 ml by agar diffusion method; method in brief: as §3
[16] = system: Mycolicibacterium smegmatis; assay: Antimicrobial activity against Mycobacterium smegmatis OU 10049 assessed as zone of inhibition after 48 hrs at 0.25 mg/0.1 ml by agar diffusion method; method in brief: as §3
[17] = system: Staphylococcus aureus; assay: Antimicrobial activity against Staphylococcus aureus by tube dilution method; method in brief: as §4
[18] = system: Escherichia coli; assay: Antimicrobial activity against Escherichia coli ATCC 8739 assessed as zone of inhibition after 24 hrs at 0.5 mg/0.1 ml by agar diffusion method; method in brief: as §1
[19] = system: Aspergillus niger; assay: Antimicrobial activity against Aspergillus niger OU S-23 assessed as zone of inhibition after 48 hrs at 2 mg/0.1 ml by agar diffusion method; method in brief: as §2
[20] = system: Candida albicans; assay: Antimicrobial activity against Candida albicans CDC MI-023 assessed as zone of inhibition after 24 hrs at 0.1 mg/0.1 ml by agar diffusion method; method in brief: as §2
[21] = system: Escherichia coli; assay: Antimicrobial activity against Escherichia coli ATCC 10586 assessed as zone of inhibition after 24 hrs at 0.25 mg/0.1 ml by agar diffusion method; method in brief: as §1
[22] = system: Escherichia coli; assay: Antimicrobial activity against Escherichia coli by tube dilution method; method in brief: as §4
[23] = system: Mycolicibacterium smegmatis; assay: Antimicrobial activity against Mycobacterium smegmatis OU 10049 assessed as zone of inhibition after 48 hrs at 0.5 mg/0.1 ml by agar diffusion method; method in brief: as §3
[24] = system: Staphylococcus aureus; assay: Antimicrobial activity against Staphylococcus aureus ATCC 10014 assessed as zone of inhibition after 24 hrs at 0.1 mg/0.1 ml by agar diffusion method; method in brief: as §1
[25] = system: Escherichia coli; assay: Antimicrobial activity against Escherichia coli ATCC 11303 assessed as zone of inhibition after 24 hrs at 1 mg/0.1 ml by agar diffusion method; method in brief: as §1
[26] = system: Staphylococcus aureus; assay: Antimicrobial activity against Staphylococcus aureus ATCC 10001 assessed as zone of inhibition after 24 hrs at 0.1 mg/0.1 ml by agar diffusion method; method in brief: as §1
[27] = system: Candida albicans; assay: Antimicrobial activity against Candida albicans CDC MI-023 assessed as zone of inhibition after 24 hrs at 2 mg/0.1 ml by agar diffusion method; method in brief: as §2
[28] = system: Escherichia coli; assay: Antimicrobial activity against Escherichia coli ATCC 11303 assessed as zone of inhibition after 24 hrs at 0.5 mg/0.1 ml by agar diffusion method; method in brief: as §1
[29] = system: Escherichia coli; assay: Antimicrobial activity against Escherichia coli ATCC 8739 assessed as zone of inhibition after 24 hrs at 1 mg/0.1 ml by agar diffusion method; method in brief: as §1
[30] = system: Escherichia coli; assay: Antimicrobial activity against Escherichia coli ATCC 10586 assessed as zone of inhibition after 24 hrs at 1 mg/0.1 ml by agar diffusion method; method in brief: as §1
[31] = system: Staphylococcus aureus; assay: Antimicrobial activity against Staphylococcus aureus ATCC 10014 assessed as zone of inhibition after 24 hrs at 0.25 mg/0.1 ml by agar diffusion method; method in brief: as §1
[32] = system: Mycolicibacterium phlei; assay: Antimicrobial activity against Mycobacterium phlei ATCC 356 assessed as zone of inhibition after 48 hrs at 0.1 mg/0.1 ml by agar diffusion method; method in brief: as §3
[33] = system: Escherichia coli; assay: Antimicrobial activity against Escherichia coli ATCC 8739 assessed as zone of inhibition after 24 hrs at 4 mg/0.1 ml by agar diffusion method; method in brief: as §1
[34] = system: Staphylococcus aureus; assay: Antimicrobial activity against Staphylococcus aureus ATCC 10001 assessed as zone of inhibition after 24 hrs at 0.25 mg/0.1 ml by agar diffusion method; method in brief: as §1
[35] = system: Mycolicibacterium smegmatis; assay: Antimicrobial activity against Mycobacterium smegmatis OU 10049 assessed as zone of inhibition after 48 hrs at 0.1 mg/0.1 ml by agar diffusion method; method in brief: as §3

Compound	MIC [13] [µg/mL]	MIC [17] [µg/mL]	MIC [22] [µg/mL]	inhibition zone (IZ) [1] [mm]	inhibition zone (IZ) [2] [mm]	inhibition zone (IZ) [4] [mm]	inhibition zone (IZ) [6] [mm]	inhibition zone (IZ) [8] [mm]	inhibition zone (IZ) [10] [mm]	inhibition zone (IZ) [15] [mm]	inhibition zone (IZ) [16] [mm]	inhibition zone (IZ) [19] [mm]	inhibition zone (IZ) [20] [mm]	inhibition zone (IZ) [24] [mm]	inhibition zone (IZ) [26] [mm]	inhibition zone (IZ) [27] [mm]	other results
Cl.O=C(CCNC12CC3CC(CC(C3)C1)C2)c1ccc(O)cc1				16	15	16.3	17.2	15	16								inhibition zone (IZ) [3]: 15.4 mm; inhibition zone (IZ) [5]: 15.6 mm; inhibition zone (IZ) [7]: 15.3 mm; inhibition zone (IZ) [9]: 19 mm
Cl.O=C(CCNC12CC3CC(CC(C3)C1)C2)c1cccc([N+](=O)[O-])c1				16.8	15	19.1			16.3			15		15.7	15.4	16.2	inhibition zone (IZ) [23]: 16.6 mm; inhibition zone (IZ) [25]: 15.5 mm

Further lines, with some results ahead:

MIC [13] [µg/mL]	MIC [17] [µg/mL]	MIC [22] [µg/mL]	Compound	inhibition zone (IZ) [1] [mm]	inhibition zone (IZ) [2] [mm]	inhibition zone (IZ) [4] [mm]	inhibition zone (IZ) [6] [mm]	inhibition zone (IZ) [8] [mm]	inhibition zone (IZ) [10] [mm]	inhibition zone (IZ) [15] [mm]	inhibition zone (IZ) [16] [mm]	inhibition zone (IZ) [19] [mm]	inhibition zone (IZ) [20] [mm]	inhibition zone (IZ) [24] [mm]	inhibition zone (IZ) [26] [mm]	inhibition zone (IZ) [27] [mm]	other results
125	125	500	Cl.O=C(CCNC12CC3CC(CC(C3)C1)C2)c1ccc(Br)cc1		<15					19.2	17	19	15.1				inhibition zone (IZ) [11]: 15.6 mm; inhibition zone (IZ) [12]: 16.6 mm; inhibition zone (IZ) [14]: 17 mm; inhibition zone (IZ) [18]: 17.8 mm; inhibition zone (IZ) [21]: 15.3 mm
125	125	500	Cl.O=C(CCNC12CC3CC(CC(C3)C1)C2)c1cccc(Br)c1		15			16.8		20	17.6		15.3	17.5	18.7		inhibition zone (IZ) [28]: 17.5 mm; inhibition zone (IZ) [29]: 18.2 mm; inhibition zone (IZ) [30]: 17.4 mm
62.5 (≈ 187 µM)			Oc1ccc(-c2ccccc2)cc1CNC12CC3CC(CC(C3)C1)C2	15	15		15.1	<15								15.8	inhibition zone (IZ) [31]: 16.8 mm; inhibition zone (IZ) [32]: 18.9 mm; inhibition zone (IZ) [33]: 15.6 mm; inhibition zone (IZ) [34]: 17.3 mm; inhibition zone (IZ) [35]: 18.7 mm
